# Test results published in ChEMBL document CHEMBL1138570, “2-Acylhydrazino-5-arylpyrrole derivatives: synthesis and antifungal activity evaluation” (Eur J Med Chem, 2009).
# Assays:
# Assay type in all cases: functional
# Candida parapsilosis [1] = assay: Antimicrobial activity against Candida parapsilosis after 72 hrs by broth microdilution method; conditions: Lodderomyces parapsilosis
# In short: (§1)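 MFC: after MIC reading, a sample from each well was plated on Sabouraud dextrose agar and incubated 72 h at 35 °C. MFC was taken as the minimum concentration killing >99% of the original inoculum. The MIC step was NCCLS broth microdilution in MOPS-buffered RPMI 1640 (pH 7.0), with 2 ×10⁴ cells/mL, overnight at 35 °C.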
# Nakaseomyces glabratus [2] = assay: Antimicrobial activity against Candida glabrata by broth microdilution method
# In short: (§2)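 MIC by NCCLS broth microdilution. Medium was RPMI 1640 with L-glutamine, buffered with 0.165 M MOPS at pH 7.0. Twofold drug dilutions ran 0.008–200 mg/L. Inoculum was set spectrophotometrically to 10⁶ CFU/mL, then diluted in medium to 2 ×10⁴ cells/mL. Plates were incubated overnight at 35 °C in humid air, agitated, and read visually and at 450 nm.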
# Candida parapsilosis [3] = assay: Antimicrobial activity against Candida parapsilosis by broth microdilution method; conditions: Lodderomyces parapsilosis; in short: as §2
# Candida albicans [4] = assay: Antimicrobial activity against Candida albicans ATCC 10231 by broth microdilution method; in short: as §2
# Candida albicans [5] = assay: Antimicrobial activity against Candida albicans ATCC 10231 after 72 hrs by broth microdilution method; conditions: ATCC 10231, 72 h; in short: as §1
# Pichia kudriavzevii [6] = assay: Antimicrobial activity against Candida krusei after 72 hrs by broth microdilution method; in short: as §1
# Nakaseomyces glabratus [7] = assay: Antimicrobial activity against Candida glabrata after 72 hrs by broth microdilution method; in short: as §1
# Pichia kudriavzevii [8] = assay: Antimicrobial activity against Candida krusei by broth microdilution method; in short: as §2
MIC (Nakaseomyces glabratus [2]),MIC (Candida parapsilosis [3]),MIC (Candida albicans [4]),MIC (Pichia kudriavzevii [8]),Structure (SMILES),MFC (Candida parapsilosis [1]),MFC (Candida albicans [5]),MFC (Pichia kudriavzevii [6]),MFC (Nakaseomyces glabratus [7])
6.25 µg/mL,12.5 µg/mL,6.25 µg/mL,12.5 µg/mL,COCCC(=O)NNc1[nH]c(-c2ccccc2)cc1C(=O)OC,100 µg/mL,12.5 µg/mL,25 µg/mL,25 µg/mL
3.25 µg/mL,6.25 µg/mL,6.25 µg/mL,6.25 µg/mL,COCCC(=O)NNc1[nH]c(-c2ccccc2)cc1C#N,25 µg/mL,6.25 µg/mL,12.5 µg/mL,12.5 µg/mL
6.25 µg/mL,6.25 µg/mL,3.12 µg/mL,12.5 µg/mL,COC(=O)c1cc(-c2ccccc2)[nH]c1NNC(C)=O,25 µg/mL,6.25 µg/mL,12.5 µg/mL,25 µg/mL
> 100 µg/mL,25 µg/mL,6.25 µg/mL,25 µg/mL,CCOC(=O)c1cc(-c2ccc(C)cc2)[nH]c1NNC(=O)C(C)C,> 100 µg/mL,12.5 µg/mL,100 µg/mL,> 100 µg/mL
> 100 µg/mL,6.25 µg/mL,6.25 µg/mL,12.5 µg/mL,CCOC(=O)c1cc(-c2ccc(OC)cc2)[nH]c1NNC(=O)C(C)C,> 100 µg/mL,12.5 µg/mL,> 100 µg/mL,> 100 µg/mL
6.25 µg/mL,25 µg/mL,> 100 µg/mL,> 100 µg/mL,CCOC(=O)c1cc(-c2ccccc2)[nH]c1NNC(=O)C(C)C,100 µg/mL,> 100 µg/mL,> 100 µg/mL,12.5 µg/mL
50 µg/mL,25 µg/mL,3.12 µg/mL,50 µg/mL,COc1ccc(-c2cc(C#N)c(NNC(=O)C(C)C)[nH]2)cc1,> 100 µg/mL,3.12 µg/mL,> 100 µg/mL,> 100 µg/mL
25 µg/mL,6.25 µg/mL,6.25 µg/mL,6.25 µg/mL,COCC(=O)NNc1[nH]c(-c2ccccc2)cc1C#N,6.25 µg/mL,6.25 µg/mL,25 µg/mL,50 µg/mL
3.12 µg/mL,3.12 µg/mL,3.12 µg/mL,1.56 µg/mL,CCC(=O)NNc1[nH]c(-c2ccccc2)cc1C#N,12.5 µg/mL,6.25 µg/mL,12.5 µg/mL,12.5 µg/mL
> 100 µg/mL,100 µg/mL,12.5 µg/mL,> 100 µg/mL,CCCC(=O)NNc1[nH]c(-c2ccccc2)cc1C(=O)OCC,> 100 µg/mL,12.5 µg/mL,> 100 µg/mL,> 100 µg/mL
25 µg/mL,6.25 µg/mL,6.25 µg/mL,6.25 µg/mL,COCC(=O)NNc1[nH]c(-c2ccc(OC)cc2)cc1C#N,12.5 µg/mL,6.25 µg/mL,12.5 µg/mL,50 µg/mL
6.25 µg/mL,6.25 µg/mL,3.12 µg/mL,12.5 µg/mL,CCC(=O)NNc1[nH]c(-c2ccccc2)cc1C(=O)OC,12.5 µg/mL,6.25 µg/mL,25 µg/mL,25 µg/mL
> 100 µg/mL,12.5 µg/mL,> 100 µg/mL,25 µg/mL,CCOC(=O)c1cc(-c2ccc(Cl)cc2)[nH]c1NNC(C)=O,25 µg/mL,> 100 µg/mL,50 µg/mL,> 100 µg/mL
> 100 µg/mL,100 µg/mL,> 100 µg/mL,100 µg/mL,CCOC(=O)c1cc(-c2ccc(C)cc2)[nH]c1NNC(=O)Cc1ccc(OC)cc1,> 100 µg/mL,> 100 µg/mL,> 100 µg/mL,> 100 µg/mL
> 100 µg/mL,> 100 µg/mL,> 100 µg/mL,> 100 µg/mL,CCOC(=O)c1cc(-c2ccc(Cl)cc2)[nH]c1NNC(=O)Cc1ccc(OC)cc1,> 100 µg/mL,> 100 µg/mL,> 100 µg/mL,> 100 µg/mL
6.25 µg/mL,50 µg/mL,3.12 µg/mL,12.5 µg/mL,CCOC(=O)c1cc(-c2ccc(OC)cc2)[nH]c1NNC(C)=O,50 µg/mL,3.12 µg/mL,25 µg/mL,12.5 µg/mL
6.25 µg/mL,6.25 µg/mL,3.12 µg/mL,3.12 µg/mL,COCCC(=O)NNc1[nH]c(-c2ccc(OC)cc2)cc1C#N,12.5 µg/mL,6.25 µg/mL,6.25 µg/mL,12.5 µg/mL
> 100 µg/mL,> 100 µg/mL,> 100 µg/mL,> 100 µg/mL,CCOC(=O)c1cc(-c2ccc(Cl)cc2)[nH]c1NNC(=O)C(C)C,> 100 µg/mL,> 100 µg/mL,> 100 µg/mL,> 100 µg/mL
3.12 µg/mL,6.25 µg/mL,3.12 µg/mL,3.12 µg/mL,CCOC(=O)NNc1[nH]c(-c2ccccc2)cc1C#N,12.5 µg/mL,3.12 µg/mL,6.25 µg/mL,6.25 µg/mL
